The values that follow come from PubChem BioAssay AID652185 (Vanderbilt Specialized Chemistry Center, 2013).

The source made the active and inactive calls. How the calls were made is not given here.

In the test the target is Metabotropic glutamate receptor 2 (Rattus norvegicus) (UniProt P31421). Put plainly: off-target modulation of rat mGlu2, profiling panel, selectivity assay for mGlu5 silent allosteric modulators, cell-based, HEK293A, Galpha15, calcium mobilization (AID 652185). To be noted: HEK293A rmGlu2+Galpha15, Fluo4 calcium mobilization, glutamate CRC. The gist of the method: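 material = rat mGlu2 plus Galpha15 in HEK293A cells | medium = HEPES-buffered HBSS with probenecid, pH 7.4 | technique = Fluo4-AM (1 µM) calcium-dependent fluorescence | also added = glutamate, 10 nM–1 mM, 9 concentrations | doses = single compound dose of 10 µM, 1% DMSO final | incubation = 60 min 37 °C dye load, compound 60 s pre-glutamate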
Sequence of Metabotropic glutamate receptor 2 (Rattus norvegicus) (P31421 whole entry, looked up): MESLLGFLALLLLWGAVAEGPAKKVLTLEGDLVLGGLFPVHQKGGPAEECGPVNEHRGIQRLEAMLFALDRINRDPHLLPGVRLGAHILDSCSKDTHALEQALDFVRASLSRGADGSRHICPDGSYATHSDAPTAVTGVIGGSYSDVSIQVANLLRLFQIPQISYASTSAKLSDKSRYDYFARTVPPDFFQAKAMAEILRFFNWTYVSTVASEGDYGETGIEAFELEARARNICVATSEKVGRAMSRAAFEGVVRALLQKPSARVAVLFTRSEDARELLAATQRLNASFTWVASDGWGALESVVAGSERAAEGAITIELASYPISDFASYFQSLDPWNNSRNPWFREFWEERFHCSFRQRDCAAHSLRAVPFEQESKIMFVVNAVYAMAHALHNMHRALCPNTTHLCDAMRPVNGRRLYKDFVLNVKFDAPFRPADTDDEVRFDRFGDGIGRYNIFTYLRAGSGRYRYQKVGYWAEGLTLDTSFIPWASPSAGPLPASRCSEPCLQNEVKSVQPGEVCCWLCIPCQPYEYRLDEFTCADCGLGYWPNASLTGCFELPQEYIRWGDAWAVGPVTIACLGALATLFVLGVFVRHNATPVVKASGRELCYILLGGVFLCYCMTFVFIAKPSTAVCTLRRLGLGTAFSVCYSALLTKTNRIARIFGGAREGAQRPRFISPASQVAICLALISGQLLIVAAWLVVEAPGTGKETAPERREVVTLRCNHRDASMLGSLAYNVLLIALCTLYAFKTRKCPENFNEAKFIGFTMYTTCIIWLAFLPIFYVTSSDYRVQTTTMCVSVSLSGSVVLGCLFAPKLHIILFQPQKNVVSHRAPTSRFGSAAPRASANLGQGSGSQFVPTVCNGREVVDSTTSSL

Take `O=C(c1ccc(C#Cc2cccc(F)c2)cn1)N1CC2CC2C1` (stereo unspecified): the “glutamate EC50 in presence of 10 uM compound (no shift = inactive)” value was “inactive”.
